Measured values published in ChEMBL document CHEMBL1138297, “Design, synthesis, and multivariate quantitative structure-activity relationship of salicylanilides--potent inhibitors of type III secretion in Yersinia” (J Med Chem, 2007).

Tests used:
[1] = tested on: Yersinia pseudotuberculosis; assay: Effect on T3S in Yersinia pseudotuberculosis 3 pIB29 assessed as inhibition of light emission at 20 uM by luciferase reporter gene assay
In short: (§1)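 YPIII pIB29 (yopE-luxAB) reporter strain grown overnight at ambient temperature in BHI with 5 mM EGTA and 20 mM MgCl2 to deplete calcium. Culture adjusted to OD600 0.15-0.25 and added to compounds in DMSO (final ≤1%). Incubated 1 h at ambient temperature with shaking, then 2 h at 37 °C. Decanal substrate added and luminescence read at once. Triplicates; repeated on ≥2 occasions.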

[2] = tested on: Yersinia pseudotuberculosis; assay: Effect on T3S in Yersinia pseudotuberculosis 3 pIB29 assessed as inhibition of light emission at 10 uM by luciferase reporter gene assay; in short: as §1
[3] = tested on: Yersinia pseudotuberculosis; assay: Effect on T3S in Yersinia pseudotuberculosis 3 pIB29 assessed as inhibition of light emission at 1 uM by luciferase reporter gene assay; in short: as §1
[4] = tested on: Yersinia pseudotuberculosis; assay: Effect on T3S in Yersinia pseudotuberculosis 3 pIB29 assessed as inhibition of light emission at 5 uM by luciferase reporter gene assay; in short: as §1
[5] = tested on: Yersinia pseudotuberculosis; assay: Effect on T3S in Yersinia pseudotuberculosis 3 pIB29 assessed as inhibition of light emission at 50 uM by luciferase reporter gene assay; in short: as §1
[6] = tested on: Yersinia pseudotuberculosis; assay: Effect on T3S in Yersinia pseudotuberculosis 3 pIB29 assessed as inhibition of light emission at 2 uM by luciferase reporter gene assay; in short: as §1
[7] = tested on: Yersinia pseudotuberculosis; assay: Effect on T3S in Yersinia pseudotuberculosis 3 pIB29 assessed as inhibition of light emission at 100 uM by luciferase reporter gene assay; in short: as §1
[8] = tested on: Yersinia pseudotuberculosis; assay: Effect on T3S in Yersinia pseudotuberculosis 3 pIB29 assessed as inhibition of light emission at 0.5 uM by luciferase reporter gene assay; in short: as §1

| SMILES | inhibition [1] | inhibition [2] | inhibition [3] | inhibition [4] | inhibition [5] | inhibition [6] | inhibition [7] | inhibition [8] |
| --- | --- | --- | --- | --- | --- | --- | --- | --- |
| CC(=O)Oc1c(I)cc(I)cc1C(=O)Nc1ccc(Cl)cc1 | 98% | 76% | 7% | 54% | 99% | 17% | 99% | 3% |
| CC(=O)Oc1ccc(I)cc1C(=O)Nc1ccc(Br)cc1 | 100% | 98% | 71% | 100% | 100% | 94% | 100% | 54% |
| CC(=O)Oc1c(I)cc(I)cc1C(=O)Nc1ccc(SC(F)(F)F)cc1 | 71% | 72% | 11% | 60% | 71% | 19% | 75% | 11% |
| O=C(Nc1ccc(SC(F)(F)F)cc1)c1cc(I)ccc1O | 57% | 57% | 53% | 55% | 49% | 53% | 51% | 17% |
| O=C(Nc1ccc(Br)cc1)c1cccc(Cl)c1O | 62% | 24% | 6% | 12% | 96% | 12% | 100% | 5% |
| O=C(Nc1ccc(Cl)cc1)c1cc(I)cc(I)c1O | 100% | 100% | 47% | 95% | 100% | 60% | 99% | 15% |
| O=C(Nc1ccc(Cl)cc1)c1cc(I)ccc1O | 85% | 91% | 68% | 91% | 80% | 90% | 78% | 55% |
| Cc1cc(NC(=O)c2cc(Cl)ccc2O)ccc1Cl | 85% | 61% | 50% | 85% | 56% | 62% | 75% | 15% |
| CC(=O)Oc1c(I)cc(I)cc1C(=O)Nc1ccc(F)cc1 | 76% | 60% | 6% | 31% | 86% | 15% | 93% | 12% |
| O=C(Nc1ccc(SC(F)(F)F)cc1)c1cc(I)cc(I)c1O | 100% | 83% | 17% | 75% | 100% | 39% | 100% | 19% |
| CC(=O)Oc1c(Cl)cccc1C(=O)Nc1ccc(Br)cc1 | 36% | 18% | 8% | 12% | 78% | 9% | 99% | -2% |
